# GSIS activator – primary screen for activators of insulin secretion dependent on glucose, INS-1E cells, GLuc reporter luminescence | INS-1E GLuc reporter insulin secretion, 2-3 h | activation, % at 16.6 µM | 0.61% of 370,000 active;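 active = lowest replicate activation of at least 40%, so every replicate reaches that level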
# MLL AF4-AF9 inh – MLL-AF4/AF9 protein interaction inhibition | 0.47% of 350,000 active | inhibition, % at 10 µM | AlphaScreen, biotin-AF4 peptide binding to FLAG-AF9;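 active = every replicate reaching a set inhibition limit, whatever the replicate mean, cut at about 25% in these data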
# S100A4 MyoIIA – S100A4-myosin IIA interaction inhibition | inhibition, % at 10.7 µM | AID 652163 | S100A4/TAMRA-MyoIIA peptide fluorescence polarization | 0.14% of 360,000 active | P26447;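 active = mean inhibition of at least 70% across replicates, with every replicate also reaching that level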
#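 System – human S100A4 monomer protein, biochemical binding assay · Buffer or medium – Calcium-containing HEPES buffer, pH 7.2 · Timing – 5 min between mix addition and reading · Also added – TAMRA-labelled myosin IIA heavy-chain peptide probe, 5 nM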
# RAD54 branch – RAD54 (human) branch migration inhibition; Q92698; RAD54 Holliday junction branch migration, FAM/BHQ fluorescence; inhibition, % at 10.4 µM; AID 602329; 0.14% of 360,000 active;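 active = mean normalized replicate activity at least 40 and at least half of replicates scoring 40 or more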;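 note: inhibitors cause a drop in the FAM fluorescence signal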
# RAD52 anneal inh – blocks human RAD52 DNA annealing. P43351. 0.46% of 360,000 active. inhibition, % at 18.7 µM. recombinant RAD52 DNA annealing, FRET fluorescence. AID 651710;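 active = every replicate showing at least 50% inhibition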
# Target sequence (P43351 whole entry, looked up): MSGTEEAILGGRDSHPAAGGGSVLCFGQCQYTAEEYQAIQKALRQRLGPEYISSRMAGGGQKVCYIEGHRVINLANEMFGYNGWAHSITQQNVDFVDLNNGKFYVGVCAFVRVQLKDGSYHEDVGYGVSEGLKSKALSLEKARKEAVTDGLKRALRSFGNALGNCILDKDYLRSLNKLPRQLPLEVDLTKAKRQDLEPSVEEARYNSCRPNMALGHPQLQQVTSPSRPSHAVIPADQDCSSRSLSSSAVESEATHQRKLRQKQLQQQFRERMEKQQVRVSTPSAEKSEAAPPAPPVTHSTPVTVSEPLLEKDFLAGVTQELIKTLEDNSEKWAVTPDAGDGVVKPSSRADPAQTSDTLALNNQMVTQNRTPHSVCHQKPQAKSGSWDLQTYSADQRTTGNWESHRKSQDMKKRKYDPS
# A number is an active result; . = inactive; ? = inconclusive; / = not tested or not shown; ! = repeats disagree. In the library only some 1.3% were active in any assay of this set; here they are far more common.
SMILES,GSIS activator,MLL AF4-AF9 inh,S100A4 MyoIIA,RAD54 branch,RAD52 anneal inh
C[C@H]1CN([C@@H](C)CO)C(=O)c2cccc(NC(=O)Nc3ccccc3)c2O[C@H]1CN(C)C(=O)Nc1ccc(F)cc1,.,.,.,.,.
C[C@H](CO)N1C[C@H](C)[C@@H](CN(C)Cc2ccc(-c3ccccc3)cc2)Oc2ncc(C#CCN(C)C)cc2C1=O,.,.,.,.,.
CCCCCCCCCCOC(=O)Cn1c(COc2ccccc2C)[n+](C)c2ccccc21,139,/,.,?,83
Cc1ccc(S(=O)(=O)N(C)C[C@@H]2Oc3c(NC(=O)C4CCCCC4)cccc3C(=O)N([C@H](C)CO)C[C@@H]2C)cc1,.,.,109,.,.
N#C[C@H]1[C@@H](c2ccc(-c3ccccc3F)cc2)[C@@H](CO)N1C(=O)c1ccccn1,.,.,.,.,.
C[C@@H]1CN([C@@H](C)CO)C(=O)Cc2cc(NS(=O)(=O)c3ccccc3)ccc2O[C@@H]1CN(C)Cc1ccc(Cl)c(Cl)c1,.,.,.,.,.
COc1ccc(CCn2c(=N)c(C(=O)NCC3CCCO3)cc3c(=O)n4cccc(C)c4nc32)cc1 (centres undefined),/,.,.,.,.
CCSc1nc2c(c(=O)[nH]1)C(c1cccnc1)C(C(=O)OC)=C(C)N2 (centres undefined),/,/,/,.,/
N=c1c(C(=O)NCCc2ccccc2)cc2c(=O)n3ccccc3nc2n1CCCN1CCOCC1,.,.,.,.,.
C[C@H](CO)N1C[C@H](C)[C@@H](CN(C)C)Oc2cc(Br)ccc2S1(=O)=O,.,.,.,.,.
COc1ccc(-c2ccc3c(c2)[C@@H]2[C@@H](CCN2C(=O)C2CC2)[C@@H](CO)N3C)cc1,.,.,.,.,68
C[C@@H]1C(=O)N[C@@H](c2ccccc2)CC=CC[C@H](C)Oc2ccccc2C(=O)N1C (mixture of isomers),.,/,/,/,/
COc1ccc(NC(=O)Nc2ccc3c(c2)C(=O)N([C@@H](C)CO)C[C@H](C)[C@@H](CN(C)Cc2ccc(Cl)c(Cl)c2)OCCCC[C@H](C)O3)cc1,.,.,.,.,.
Cc1cc(C)n(CC(=O)n2c3ccccc3c3ccccc32)n1,53,/,/,.,/
COC(=O)C1=C(C)Nc2nc(SCc3ccccc3)[nH]c(=O)c2C1c1cccs1 (centres undefined),.,49,.,.,.
O=C(O)c1ccc(OS(=O)(=O)c2cccc(C(F)(F)F)c2)cc1,73,.,.,.,.
O=C(NC1CCCC1)[C@H]1[C@H](CO)[C@H]2Cn3c(ccc(-c4cccc(F)c4)c3=O)[C@@H]1N2,.,/,/,/,/
CCOC(=O)N1CCN(C(=O)c2cccn3c(=O)c4c5c(sc4nc23)CCCC5)CC1,.,.,.,/,.
COc1ccc(C(=O)N/N=C/c2sc(N3CCOCC3)nc2-c2ccccc2)cc1OC,.,27,.,.,.
COc1ccc(C#Cc2ccc3c(c2)[C@H]2[C@H](CCN2S(=O)(=O)c2cccc(OC)c2)[C@H](CO)N3C)cc1,.,.,.,.,62
O=C(Cc1ccncc1)NCC[C@@H]1CC[C@H](NC(=O)C2CCCC2)[C@H](CO)O1,.,.,.,.,.
NS(=O)(=O)c1ccc(NC(=O)COC(=O)c2cn(-c3ccccc3)nc2-c2ccc(F)cc2)cc1,65,/,/,/,/
Cc1cc(Cl)ccc1Oc1nc(-c2ccccc2)ncc1S(C)(=O)=O,150,/,/,.,/
C[C@@H]1CN([C@@H](C)CO)C(=O)c2cc(NS(=O)(=O)c3ccc(Cl)cc3)ccc2O[C@H]1CN(C)Cc1ccccc1,.,25,.,.,.
C[C@@H]1CN([C@H](C)CO)C(=O)c2cc(NS(=O)(=O)c3ccc(Cl)cc3)ccc2O[C@@H](C)CCCCO[C@H]1CN(C)Cc1ccc(Cl)c(Cl)c1,.,.,102,.,.
SMILES,GSIS activator,MLL AF4-AF9 inh,S100A4 MyoIIA,RAD54 branch,RAD52 anneal inh
COc1ccc(S(=O)(=O)Nc2cccc3c2O[C@@H](CN(C)S(=O)(=O)c2c(C)noc2C)[C@H](C)CN([C@@H](C)CO)C3=O)cc1,.,.,127,.,.
C[C@@H]1CCCCO[C@@H](CN(C)Cc2ccc3c(c2)OCO3)[C@H](C)CN([C@@H](C)CO)C(=O)c2cc(NS(=O)(=O)c3ccc(Cl)cc3)ccc2O1,.,.,.,.,.
CC1(C(=O)NS(=O)(=O)c2ccccc2Cl)CCN1C(=O)C1(c2ccccc2)CCCC1 (centres undefined),92,.,.,.,.
CCC(=O)Nc1ccc2c(c1)C(=O)N(C)C[C@H](OC)[C@@H](C)CN(Cc1ccccc1C(=O)O)[C@@H](C)CO2,.,.,.,.,.
O=C(c1ccccc1F)N1CCCC(N2CCN(Cc3ccc4c(c3)OCO4)CC2)C1 (centres undefined),47,.,.,.,.
COc1ccc(-c2cn(-c3ccccc3)nc2CO)cc1,.,.,.,.,.

# Assay outcomes from PubChem BioAssay.
